ChEMBL document CHEMBL1133004, “3-Alkylamino-4H-pyrido[2,3-e]-1,2,4-thiadiazine 1,1-dioxides structurally related to diazoxide and pinacidil as potassium channel openers acting on vascular smooth muscle cells: design, synthesis, and pharmacological evaluation” (2000)

Organism: Rattus norvegicus
Test: Concentration giving 50% relaxation of the 30 mM KCL-induced contraction of rat aorta rings
Assay type: functional
Conditions: read-out: ED50 (the source's name)
Method in brief: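 Endothelium-denuded aortic rings (3-4 mm) from fed Wistar rats (250-300 g), held at 1 g tension in Krebs-bicarbonate at 37 °C under O2/CO2 (95/5), isometric recording. After 60 min equilibration, contracted with 30 or 80 mM KCl as specified. At plateau, drug was added cumulatively to maximal relaxation or 1 mM. Glibenclamide (1 or 10 µM) was present throughout where stated. ED50 was read graphically as 50% inhibition of the KCl plateau.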

SMILES	EC50
CCC(C)NC1=NS(=O)(=O)c2cc(Cl)cnc2N1 (stereo not drawn)	20 µM
O=S1(=O)NC(NCc2ccccc2)=Nc2ncc(Cl)cc21	43.6 µM
C[C@@H](NC1=NS(=O)(=O)c2cc(Cl)cnc2N1)c1ccccc1	38.8 µM
O=S1(=O)NC(NCC2CCCCC2)=Nc2ncc(Cl)cc21	38.2 µM
CC(C)NC1=NS(=O)(=O)c2cc(Cl)cnc2N1	14.6 µM
CCC(C)NC1=NS(=O)(=O)c2cccnc2N1 (stereo not drawn)	50.9 µM
CC(C)NC1=NS(=O)(=O)c2cccnc2N1	132 µM
C[C@H](NC1=NS(=O)(=O)c2cccnc2N1)c1ccccc1	9.9 µM
O=S1(=O)N=C(NCC2CCCCC2)Nc2ncccc21	45.7 µM
C[C@H](NC1=NS(=O)(=O)c2cc(Cl)cnc2N1)C1CCCCC1	3.8 µM
CC1=NS(=O)(=O)c2cc(Cl)cnc2N1	> 300 µM
C[C@H](NC1=NS(=O)(=O)c2cccnc2N1)C1CCCCC1	25.2 µM

Organism: Cavia porcellus
Test: Inhibition of electrically stimulated contractions of guinea pig ileum segments.
Assay type: functional
Conditions: read-out: ED50 (the source's name)
Method in brief: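 Ileum segments (4 cm, taken ≥10 cm from cecum) from adult guinea pigs (300-400 g), 1 g initial load, Krebs-bicarbonate at 37 °C, gassed 95% O2/5% CO2. Coaxial stimulation at 0.5-ms pulses, 0.1 Hz, 5-25 V, with isometric recording. Drug was added cumulatively to maximal effect and expressed as % of the 5-min pre-drug response. ED50 was assessed graphically.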

SMILES	EC50
O=S1(=O)NC(NCC2CCCCC2)=Nc2ncc(Cl)cc21	17.4 µM
CC(C)NC1=NS(=O)(=O)c2cc(Cl)cnc2N1	> 300 µM
CC(C)NC1=NS(=O)(=O)c2cccnc2N1	> 300 µM
C[C@H](NC1=NS(=O)(=O)c2cccnc2N1)c1ccccc1	> 300 µM
O=S1(=O)N=C(NCC2CCCCC2)Nc2ncccc21	145 µM
C[C@H](NC1=NS(=O)(=O)c2cc(Cl)cnc2N1)C1CCCCC1	20.4 µM
C[C@H](NC1=NS(=O)(=O)c2cccnc2N1)C1CCCCC1	> 300 µM

Organism: Rattus norvegicus
Test: Effect on Oxytocin-Induced contractions of rat uterus at concentrations 100 uM
Assay type: functional
Conditions: not given
Method in brief: (§1)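 Uterine horns from fed Wistar rats (150-200 g) primed the day before with im diethylstilboestrol dipropionate (0.1 mL/100 g of 1 mg/mL oily solution). Horns were superfused with Tyrode at 37 °C under O2/CO2 (95/5). 20 mU oxytocin was injected at 10-min intervals until contractions (AUC) were constant, then repeated ≥3 times per drug concentration. Response is given as % of the drug-free oxytocin contraction.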

SMILES	Contraction
CC(Cc1ccc(O)cc1)NCC(O)c1cc(O)cc(O)c1 (stereo not drawn) [FENOTEROL]	35.5%

Organism: Rattus norvegicus
Test: Effect on Oxytocin-Induced contractions of rat uterus at concentrations 10 uM
Assay type: functional
Conditions: not given
Method in brief: as §1

SMILES	Contraction
CC(Cc1ccc(O)cc1)NCC(O)c1cc(O)cc(O)c1 (stereo not drawn) [FENOTEROL]	38.4%

Organism: Rattus norvegicus
Test: Insulin secretion from rat pancreatic islets (RIS) in the presence of 16.7 mM glucose at 50 uM
Assay type: functional
Conditions: not given
Method in brief: (§2)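 Collagenase-isolated islets from fed Wistar rats (180-220 g), in groups of 10. Preincubated 30 min at 37 °C in bicarbonate salt medium with 2.8 mM glucose and 0.5% albumin under O2/CO2. Then incubated 90 min at 37 °C with 16.7 mM glucose plus drug. Insulin was measured by radioimmunoassay against a rat insulin standard and reported as % residual release.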

SMILES	RIS
CCC(C)NC1=NS(=O)(=O)c2cc(Cl)cnc2N1 (stereo not drawn)	62.7%
O=S1(=O)NC(NCc2ccccc2)=Nc2ncc(Cl)cc21	74.1%
C[C@@H](NC1=NS(=O)(=O)c2cc(Cl)cnc2N1)c1ccccc1	52.3%
O=S1(=O)NC(NCC2CCCCC2)=Nc2ncc(Cl)cc21	57.7%
CC(C)NC1=NS(=O)(=O)c2cc(Cl)cnc2N1	74.4%
CCC(C)NC1=NS(=O)(=O)c2cccnc2N1 (stereo not drawn)	85.9%
CC(C)NC1=NS(=O)(=O)c2cccnc2N1	78.7%
C[C@H](NC1=NS(=O)(=O)c2cccnc2N1)c1ccccc1	73.3%
O=S1(=O)N=C(NCC2CCCCC2)Nc2ncccc21	94.2%
C[C@H](NC1=NS(=O)(=O)c2cc(Cl)cnc2N1)C1CCCCC1	11.8%
CC1=NS(=O)(=O)c2cc(Cl)cnc2N1	87.4%
C[C@H](NC1=NS(=O)(=O)c2cccnc2N1)C1CCCCC1	76.2%

Organism: Rattus norvegicus
Test: Effect on Insulin secretion from rat pancreatic islets (RIS) in the presence of 16.7 mM glucose at 10 uM
Assay type: functional
Conditions: not given
Method in brief: as §2

SMILES	RIS
O=S1(=O)NC(NCC2CCCCC2)=Nc2ncc(Cl)cc21	76.8%
C[C@H](NC1=NS(=O)(=O)c2cc(Cl)cnc2N1)C1CCCCC1	71.9%

Organism: Rattus norvegicus
Test: Effect on Oxytocin-Induced contractions of rat uterus at 100 uM
Assay type: functional
Conditions: not given
Method in brief: as §1

SMILES	Contraction
O=S1(=O)NC(NCc2ccccc2)=Nc2ncc(Cl)cc21	71.9%
C[C@@H](NC1=NS(=O)(=O)c2cc(Cl)cnc2N1)c1ccccc1	32.6%
O=S1(=O)NC(NCC2CCCCC2)=Nc2ncc(Cl)cc21	90.4%
C[C@H](NC1=NS(=O)(=O)c2cc(Cl)cnc2N1)C1CCCCC1	43.7%

Organism: Rattus norvegicus
Test: Effect on Oxytocin-Induced contractions of rat uterus at 50 uM
Assay type: functional
Conditions: not given
Method in brief: as §1

SMILES	Contraction
O=S1(=O)NC(NCc2ccccc2)=Nc2ncc(Cl)cc21	98.9%
C[C@@H](NC1=NS(=O)(=O)c2cc(Cl)cnc2N1)c1ccccc1	59.4%
O=S1(=O)NC(NCC2CCCCC2)=Nc2ncc(Cl)cc21	95.1%
C[C@H](NC1=NS(=O)(=O)c2cc(Cl)cnc2N1)C1CCCCC1	71.4%

Organism: Rattus norvegicus
Test: Effect on Oxytocin-Induced contractions of rat uterus at 10 uM
Assay type: functional
Conditions: not given
Method in brief: as §1

SMILES	Contraction
O=S1(=O)NC(NCc2ccccc2)=Nc2ncc(Cl)cc21	108.2%
C[C@@H](NC1=NS(=O)(=O)c2cc(Cl)cnc2N1)c1ccccc1	88.4%
O=S1(=O)NC(NCC2CCCCC2)=Nc2ncc(Cl)cc21	96.3%
C[C@H](NC1=NS(=O)(=O)c2cc(Cl)cnc2N1)C1CCCCC1	84.9%

Organism: Rattus norvegicus
Test: Effect on Oxytocin-Induced contractions of rat uterus at concentrations 50 uM
Assay type: functional
Conditions: not given
Method in brief: as §1

SMILES	Contraction
CC(Cc1ccc(O)cc1)NCC(O)c1cc(O)cc(O)c1 (stereo not drawn) [FENOTEROL]	36.3%
